Assay results pooled from the literature.
Compare with care: the assays were run in different laboratories.
Target: Mitogen-activated protein kinase kinase kinase kinase 4 (MAP4K4, Homo sapiens, UniProt O95819)

| Compound | assay | conditions | measurement | value |
| --- | --- | --- | --- | --- |
| Oc1ccc(-c2nc(-c3ccncc3)c(-c3ccc(F)cc3)[nH]2)cc1 | cell-free assay | 0.5 µM | remaining signal | 86.5% |
| CO[C@@H](C)c1c(Nc2ccc([C@H](N(C)C(=O)C3CCS(=O)(=O)CC3)C(F)(F)F)cc2)cnc2cc(Cl)nn12 | cell-free assay, competition with immobilised ligand | 1 µM | remaining binding | 100% |
| COc1cc2ncnc(Nc3ccc(Oc4ccccc4)c(C)c3C)c2cc1OC | enzyme activity, inhibitor | 1 µM | inhibition | -3% |
| Cc1nc(C2CCN(C(=O)c3ccc(OC(F)(F)F)cc3N)CC2)c2ncc(N3CCN(C)CC3)cc2n1 | cell-free assay, competition with immobilised ligand | 1 µM | remaining binding | 100% |
| Nc1nc(Nc2ccc(S(N)(=O)=O)cc2)nn1C(=O)c1c(F)cccc1F | cell-free assay | 0.5 µM | remaining signal | 83.8% |
| CCCCN(CCCC)C(=O)CN1C[C@@H](c2cc(OC)c3c(c2)OCO3)[C@H](C(=O)O)[C@H]1CC(C)(C)CCC | cell-free assay, competition with immobilised ligand | 1 µM | remaining binding | 88.9% |
| COc1cc2c(N3CCN(C(=O)Nc4ccc(OC(C)C)cc4)CC3)ncnc2cc1OCCCN1CCCCC1 | cell-free assay | 0.5 µM | remaining signal | 96.6% |
| Cc1ccc(C(=O)NCc2ccsc2)cc1C#Cc1cn(C(C)C)c2ncnc(N)c12 | enzyme activity, inhibitor | 1 µM | activity vs control | 146% |
| Cc1sc(C(=O)NC2COC2)cc1-n1cc(NC(=O)Nc2c(F)cccc2Cl)cn1 | enzyme activity, inhibitor | 10 µM | remaining activity | 93.4% |
| O=C1NC(=O)c2cc(Nc3ccc(F)cc3)c(Nc3ccc(F)cc3)cc21 | cell-free assay | 0.5 µM | remaining signal | 91.2% |
| CC(C)(C)c1nc2c(s1)c1nc(N)ncc1c1ccc(NS(=O)(=O)c3c(F)cccc3F)c(F)c12 | enzyme activity, inhibitor, radiometric | 1 µM | remaining activity | 95% |
| CN(C(=O)c1ccccc1)c1cc(N(C)c2ccc3c(c2)CCc2ccc(C(=O)NCCN4CCOCC4)cc2C3=O)ccc1F | cell-free assay, competition with immobilised ligand | 1 µM | remaining binding | 100% |
| Nc1ncnc2occ(-c3ccc(NC(=O)Nc4cc(C(F)(F)F)ccc4F)cc3)c12 | cell-free assay, inhibitor | 20 µM | remaining signal | 0% |
| CC(C)CC(=O)N1CCc2nc(-c3ccc(Br)cc3)nc(N(C)Cc3ccccc3)c2C1 | cell-free assay, competition with immobilised ligand | 0.1 µM | remaining binding | 84% |
| Cc1ccc(C(=O)Nc2ccc(CN3CCN(C)CC3)c(C(F)(F)F)c2)cc1C#Cc1cnc2cccnn12 | enzyme activity, inhibitor | 23.5 nM | remaining activity | 27% |
| CCCS(=O)(=O)Nc1ccc(F)c(C(=O)c2c[nH]c3ncc(-c4ccc(Cl)cc4)cc23)c1F | enzyme activity, inhibitor | 1 µM | inhibition | < 10% |
| CS(=O)(=O)CCNCc1ccc(-c2ccc3ncnc(Nc4ccc(OCc5cccc(F)c5)c(Cl)c4)c3c2)o1 | cell-free assay | 0.5 µM | remaining signal | 111% |
| CSc1nc(C)c(-c2ccnc(Nc3ccc(N4CCOCC4)cc3)c2)[nH]1 | enzyme activity, inhibitor | 10 µM | inhibition | 77.9% |
